From ChEMBL document CHEMBL4837207, “Discovery of pyrrolo[2,3-d]pyrimidine derivatives as potent Axl inhibitors: Design, synthesis and biological evaluation” (Eur J Med Chem, 2021)

Key:
[1] = molecular target: T1, Tyrosine-protein kinase receptor UFO (Homo sapiens, UniProt P30530); assay: Inhibition of AXL (unknown origin) by ELISA
T1 sequence (P30530 whole entry): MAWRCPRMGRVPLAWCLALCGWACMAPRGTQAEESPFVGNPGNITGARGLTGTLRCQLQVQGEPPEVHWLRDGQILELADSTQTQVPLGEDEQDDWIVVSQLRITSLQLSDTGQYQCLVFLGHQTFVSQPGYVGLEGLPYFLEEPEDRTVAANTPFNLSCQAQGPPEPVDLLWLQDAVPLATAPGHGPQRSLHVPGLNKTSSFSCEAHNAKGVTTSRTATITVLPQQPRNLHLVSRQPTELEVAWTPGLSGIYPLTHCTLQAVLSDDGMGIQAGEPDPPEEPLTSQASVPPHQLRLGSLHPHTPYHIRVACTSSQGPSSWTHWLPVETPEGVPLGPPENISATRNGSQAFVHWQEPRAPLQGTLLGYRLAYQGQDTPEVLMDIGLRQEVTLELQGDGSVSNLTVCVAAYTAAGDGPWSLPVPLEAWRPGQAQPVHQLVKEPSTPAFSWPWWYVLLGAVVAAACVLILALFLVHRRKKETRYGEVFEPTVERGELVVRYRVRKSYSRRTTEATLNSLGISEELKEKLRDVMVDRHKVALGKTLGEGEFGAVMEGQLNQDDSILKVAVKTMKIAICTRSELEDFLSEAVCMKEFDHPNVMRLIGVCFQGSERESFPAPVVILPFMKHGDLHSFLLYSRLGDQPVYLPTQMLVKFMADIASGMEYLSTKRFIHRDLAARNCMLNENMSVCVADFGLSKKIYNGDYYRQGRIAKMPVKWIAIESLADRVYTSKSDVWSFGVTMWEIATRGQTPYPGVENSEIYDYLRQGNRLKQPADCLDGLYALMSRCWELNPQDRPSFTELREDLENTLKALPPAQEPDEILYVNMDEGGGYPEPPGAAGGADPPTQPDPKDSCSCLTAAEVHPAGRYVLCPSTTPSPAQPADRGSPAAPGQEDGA

MKN-45 = assay: Antiproliferative activity against human MKN-45 cells incubated for 72 hrs; assay type: functional, cell-based; conditions: MKN-45, 72 h
Procedure, shortened: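 MKN-45 cells (MET-amplified gastric carcinoma) grown in the supplier-recommended medium and serum, seeded at low density and treated the next day across a concentration range for 72 h. Proliferation read by SRB or CCK-8. IC50 obtained from a four-parameter concentration-response fit; mean ± SD of two independent assays.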

[2] = molecular target: Hepatocyte growth factor receptor (Homo sapiens, UniProt P08581); assay: Inhibition of c-MET (unknown origin) by ELISA
Sequence of Hepatocyte growth factor receptor (P08581 whole entry): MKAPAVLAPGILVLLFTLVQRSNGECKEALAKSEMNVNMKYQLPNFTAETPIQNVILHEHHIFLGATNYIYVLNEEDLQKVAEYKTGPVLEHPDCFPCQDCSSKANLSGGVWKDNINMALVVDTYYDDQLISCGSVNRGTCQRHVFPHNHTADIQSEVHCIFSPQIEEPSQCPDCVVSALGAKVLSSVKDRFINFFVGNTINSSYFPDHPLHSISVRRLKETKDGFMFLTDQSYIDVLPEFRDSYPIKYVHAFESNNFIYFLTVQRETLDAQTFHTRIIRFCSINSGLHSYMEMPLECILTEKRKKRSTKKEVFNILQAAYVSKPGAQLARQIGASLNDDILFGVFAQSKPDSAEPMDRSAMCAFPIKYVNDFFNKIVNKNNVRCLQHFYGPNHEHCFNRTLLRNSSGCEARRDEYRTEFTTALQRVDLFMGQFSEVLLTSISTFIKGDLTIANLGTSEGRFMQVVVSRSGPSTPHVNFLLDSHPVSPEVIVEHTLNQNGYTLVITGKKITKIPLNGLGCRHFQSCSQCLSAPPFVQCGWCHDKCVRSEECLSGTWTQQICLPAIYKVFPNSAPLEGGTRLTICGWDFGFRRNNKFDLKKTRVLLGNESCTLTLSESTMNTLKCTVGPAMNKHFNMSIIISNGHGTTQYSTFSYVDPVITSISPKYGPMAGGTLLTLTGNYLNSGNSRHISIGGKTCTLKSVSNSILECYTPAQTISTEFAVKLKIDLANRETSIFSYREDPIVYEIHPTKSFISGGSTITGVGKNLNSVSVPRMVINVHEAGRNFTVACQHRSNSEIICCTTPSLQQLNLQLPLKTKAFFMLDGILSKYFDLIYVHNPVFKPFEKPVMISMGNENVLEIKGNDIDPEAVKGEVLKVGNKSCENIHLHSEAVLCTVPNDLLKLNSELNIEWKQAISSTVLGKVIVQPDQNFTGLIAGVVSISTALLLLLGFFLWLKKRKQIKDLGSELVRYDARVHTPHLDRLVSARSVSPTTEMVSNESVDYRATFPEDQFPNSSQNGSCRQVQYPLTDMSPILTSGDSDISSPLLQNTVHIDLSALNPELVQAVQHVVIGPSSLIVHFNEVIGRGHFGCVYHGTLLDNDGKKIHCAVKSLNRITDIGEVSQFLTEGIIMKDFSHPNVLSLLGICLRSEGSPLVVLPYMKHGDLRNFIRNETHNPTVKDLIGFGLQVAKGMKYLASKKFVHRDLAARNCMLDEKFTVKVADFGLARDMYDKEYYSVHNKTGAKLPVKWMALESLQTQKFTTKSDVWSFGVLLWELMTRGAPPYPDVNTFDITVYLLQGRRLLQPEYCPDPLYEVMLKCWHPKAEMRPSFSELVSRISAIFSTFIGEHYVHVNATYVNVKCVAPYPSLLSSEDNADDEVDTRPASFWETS

BaF3 = assay: Antiproliferative activity against mouse BaF3 stably expressing human TEL-AXL incubated for 72 hrs; assay type: functional, cell-based; conditions: BaF3, 72 h
[3] = Half life in Sprague-Dawley rat at 3 mg/kg, po via gavage measured up to 24 hrs by LC-MS analysis; assay type: ADME, organism-based; conditions: in vivo
Procedure, shortened: (§1)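 Male Sprague-Dawley rats (n = 3) dosed once by oral gavage at 3 mg/kg as a solution in 5% DMSO/95% (0.5% CMC-Na). Blood sampled at 0.25, 0.5, 1, 2, 4, 6, 8 and 24 h, kept on wet ice, serum separated by centrifugation and stored at -20 °C. Serum levels measured by LC-MS/MS; parameters reported as means.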

[4] = AUC (0 to infinity) in Sprague-Dawley rat at 3 mg/kg, po via gavage measured up to 24 hrs by LC-MS analysis; assay type: ADME, organism-based; design: route oral, dose 3 mg/kg, time <=24; conditions: in vivo; procedure, shortened: as §1
[5] = Tmax in Sprague-Dawley rat at 3 mg/kg, po via gavage measured up to 24 hrs by LC-MS analysis; assay type: ADME, organism-based; conditions: in vivo; procedure, shortened: as §1
[6] = Cmax in Sprague-Dawley rat at 3 mg/kg, po via gavage measured up to 24 hrs by LC-MS analysis; assay type: ADME, organism-based; design: route oral, dose 3 mg/kg, time <=24; conditions: in vivo; procedure, shortened: as §1

| SMILES | IC50 [1] | IC50 (MKN-45) | IC50 [2] | IC50 (BaF3) | half-life [3] | AUC(0-inf) [4] | Tmax [5] | Cmax [6] |
| --- | --- | --- | --- | --- | --- | --- | --- | --- |
| Cn1cc(-c2ccc(NC(=O)c3cn(CC4CCOCC4)cc(-c4ccc(F)cc4)c3=O)c(F)c2)c2c(N)ncnc21 | 0.2 nM | 210 nM | 7.3 nM | < 1 nM | – | – | – | – |
| Cn1cc(-c2ccc(NC(=O)c3cn(CC4CCCCC4)cc(-c4ccc(F)cc4)c3=O)cc2)c2c(N)ncnc21 | 2.3 nM | – | 4.8 nM | – | – | – | – | – |
| Nc1ncnc2[nH]cc(-c3cc(F)c(NC(=O)c4cn(CC5CCOCC5)cc(-c5ccc(F)cc5)c4=O)cc3F)c12 | 0.4 nM | 29.8 nM | 1.7 nM | < 1 nM | 1.37 h | 385 ng·h/mL | 0.83 h | 330 ng/mL |
| Cn1cc(-c2ccc(NC(=O)c3cn(C4CCOCC4)cc(-c4ccc(F)cc4)c3=O)cc2)c2c(N)ncnc21 | 1.1 nM | – | 13.1 nM | – | – | – | – | – |
| Nc1ncnc2c1c(-c1ccc(NC(=O)c3cn(CC4CCOCC4)cc(-c4ccc(F)cc4)c3=O)cc1)cn2CCN1CCOCC1 | 2.7 nM | – | 17 nM | – | – | – | – | – |
| Cc1nc(N)c2c(-c3ccc(NC(=O)c4cn(CC5CCOCC5)cc(-c5ccc(F)cc5)c4=O)cc3)cn(C)c2n1 | 5.1 nM | – | 159 nM | – | – | – | – | – |
| Cn1cc(C(=O)Nc2ccc(-c3cn(C)c4ncnc(N)c34)cc2)c(=O)c(-c2ccc(F)cc2)c1 | 5 nM | – | 24.5 nM | – | – | – | – | – |
| Cn1cc(-c2ccc(NC(=O)c3cn(CC4CCOCC4)cc(-c4ccc(F)cc4)c3=O)cc2F)c2c(N)ncnc21 | 0.8 nM | 93.7 nM | 2.4 nM | < 1 nM | – | – | – | – |
| Cn1cc(-c2ccc(NC(=O)c3cn(CC4CCOCC4)cc(-c4cccc(F)c4)c3=O)cc2)c2c(N)ncnc21 | 3 nM | – | 95.4 nM | – | – | – | – | – |
| Cn1cc(-c2ccc(NC(=O)c3cn(CC4CCOCC4)cc(-c4ccc(F)cc4)c3=O)c(Cl)c2)c2c(N)ncnc21 | 3.7 nM | – | 40.5 nM | – | – | – | – | – |
| COCCCn1cc(C(=O)Nc2ccc(-c3cn(C)c4ncnc(N)c34)cc2)c(=O)c(-c2ccc(F)cc2)c1 | > 10 nM | – | 16.7 nM | – | – | – | – | – |
| Nc1ncnc2[nH]cc(-c3ccc(NC(=O)c4cn(CC5CCOCC5)cc(-c5ccc(F)cc5)c4=O)cc3)c12 | 0.2 nM | 77.9 nM | 4.4 nM | < 1 nM | – | – | – | – |
| CCCn1cc(-c2ccc(NC(=O)c3cn(CC4CCOCC4)cc(-c4ccc(F)cc4)c3=O)cc2)c2c(N)ncnc21 | 1.8 nM | – | 5.1 nM | – | – | – | – | – |
| Cn1cc(-c2ccc(NC(=O)c3cn(CC4CCOCC4)cc(-c4ccc(C(F)(F)F)cc4)c3=O)cc2)c2c(N)ncnc21 | 0.4 nM | 826 nM | 33.1 nM | < 1 nM | – | – | – | – |
| Cn1cc(-c2cc(F)c(NC(=O)c3cn(CC4CCOCC4)cc(-c4ccc(F)cc4)c3=O)cc2F)c2c(N)ncnc21 | 0.5 nM | 53.7 nM | 3.3 nM | < 1 nM | – | – | – | – |
| CN(C)C(=O)Cn1cc(C(=O)Nc2ccc(-c3cn(C)c4ncnc(N)c34)cc2)c(=O)c(-c2ccc(F)cc2)c1 | 0.5 nM | > 1000 nM | 18.4 nM | > 100 nM | – | – | – | – |
| Cn1cc(-c2ccc(NC(=O)c3cn(CC4CCOCC4)cc(-c4ccc(F)cc4)c3=O)cc2)c2c(N)ncnc21 | 0.1 nM | 248 nM | 7.1 nM | < 1 nM | – | – | – | – |
| CC(C)n1cc(C(=O)Nc2ccc(-c3cn(C)c4ncnc(N)c34)cc2)c(=O)c(-c2ccc(F)cc2)c1 | 0.4 nM | 85.3 nM | 18.4 nM | < 1 nM | – | – | – | – |
| Cn1cc(-c2ccc(NC(=O)c3cn(CC4CCOCC4)cc(-c4ccc(Cl)cc4)c3=O)cc2)c2c(N)ncnc21 | 0.2 nM | 347 nM | 12.3 nM | < 1 nM | – | – | – | – |
| Cc1cc(-c2cn(C)c3ncnc(N)c23)ccc1NC(=O)c1cn(CC2CCOCC2)cc(-c2ccc(F)cc2)c1=O | 4 nM | – | 33.8 nM | – | – | – | – | – |
| Cn1cc(-c2ccc(NC(=O)c3cn(CC4CCOCC4)cc(-c4ccccc4)c3=O)cc2)c2c(N)ncnc21 | 1 nM | 318 nM | 20.6 nM | < 1 nM | – | – | – | – |
| CN(C)CCn1cc(-c2ccc(NC(=O)c3cn(CC4CCOCC4)cc(-c4ccc(F)cc4)c3=O)cc2)c2c(N)ncnc21 | 2.8 nM | – | 215 nM | – | – | – | – | – |
| Cn1cc(-c2ccc(NC(=O)c3cn(CC4CCCO4)cc(-c4ccc(F)cc4)c3=O)cc2)c2c(N)ncnc21 (configuration not stated) | 1.2 nM | – | 3.1 nM | – | – | – | – | – |
| Cn1cc(-c2ccc(NC(=O)c3cn(CC4CCOCC4)cc(-c4ccc(F)cc4F)c3=O)cc2)c2c(N)ncnc21 | 0.8 nM | 501 nM | 19.8 nM | < 1 nM | – | – | – | – |
| C[C@@H](Oc1cc(-c2cnn(C3CCNCC3)c2)cnc1N)c1c(Cl)ccc(F)c1Cl [CRIZOTINIB] | – | 15 nM | – | – | – | – | – | – |
